Reference: ChEMBL document CHEMBL4138225, “Development of novel anti-filarial agents using carbamo(dithioperoxo)thioate derivatives” (Eur J Med Chem, 2018)
In brackets after ≈: the same amount, converted by molar mass. Activity calls are given as the source filed them. No cut-off for these calls is given here.

Experiments:
Setaria cervi [1] = test: Antifilarial activity against Setaria cervi microfilariae assessed as reduction in worm movement measured every 6 hrs up to 24 hrs by microscopy; type: functional, organism-based
Summary of the method: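 About 1×10^5 S. cervi mf per well in RPMI-1640 with 10% FBS at 5% CO2, given a dose series. Motility checked by microscope every 6 h up to 24 h and scored 4 (highly motile) down to 0 (dead). IC50 and MIC calculated from scores; three experiments in triplicate, mean ± SE.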

Setaria cervi [2] = test: Antifilarial activity against Setaria cervi microfilariae after 24 hrs by MTT assay; type: functional
Summary of the method: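 Bovine S. cervi microfilariae incubated with compounds (DMSO-dissolved) in RPMI-1640 + 10% FBS, 5% CO2, 24 h. Worms washed in PBS; ~1×10^3 suspended in 0.3 ml MTT 0.25 mg/ml, 37 °C 2 h in dark. Formazan dissolved in DMSO, absorbance at 595 nm. Percent inhibition computed; LC50 fitted; ≥4 repeats, mean ± SE.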

Setaria cervi [3] = test: Antifilarial activity against Setaria cervi microfilaria forms after 24 hrs by MTT assay; type: functional, organism-based
Summary of the method: (§1)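 S. cervi mf or adults cultured in RPMI-1640 with 10% FBS, 5% CO2, 24 h with compounds dissolved in DMSO. Worms washed in PBS, ~1×10^3 put in 0.25 mg/ml MTT for 2 h at 37 °C in the dark. Formazan dissolved in DMSO, A595. Percent inhibition computed, LC50 fitted; at least four repeats, mean ± SE.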

Setaria cervi [4] = test: Induction of chromatin condensation in Setaria cervi microfilariae by Hoechst 33342 staining-based […] microscopic analysis; type: functional, organism-based
Summary of the method: (§2)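 Treated mf washed in PBS (pH 7.2), fixed in paraformaldehyde and stained 5 min with 1 mg/mL Hoechst 33342. Mounted on poly-L-lysine slides and imaged by fluorescence microscopy at […].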

Setaria cervi [5] = test: Antifilarial activity against Setaria cervi adult after 24 hrs by MTT assay; type: functional, organism-based; summary of the method: as §1
Setaria cervi [6] = test: Antifilarial activity against Setaria cervi oocytes after 24 hrs by MTT assay; type: functional, organism-based
Setaria cervi [7] = test: Antifilarial activity against Setaria cervi microfilariae after 3 hrs
Setaria cervi [8] = test: Antifilarial activity against Setaria cervi microfilariae after 3 hrs by trypan blue exclusion assay; type: functional, organism-based
Summary of the method: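 After treatment, the culture was mixed and 100 μL holding parasites moved into fresh medium and put back in the CO2 incubator. Viability read by trypan blue staining, dead worms blue. Viability % = live / total microfilariae.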

Setaria cervi [9] = test: Antifilarial activity against Setaria cervi adult after 3 hrs by trypan blue exclusion assay; type: functional, organism-based
Setaria cervi [10] = test: Induction of apoptosis in Setaria cervi microfilaria assessed as necrotic cells at 50 ug/ml after 6 hrs by Annexin V-FITC/propidium iodide staining-based flow cytometric analysis (reference value: 0.02%); type: functional
WI-38 = test: Cytotoxicity against human WI38 cells after 24 hrs by MTT assay; type: cell-based; conditions: WI-38, 24 h
Summary of the method: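 WI-38 normal human lung fibroblasts, 2.0×10^4 per well, grown 24 h, then treated 24 h at 0–50 µg/mL. MTT 0.5 mg/mL added in phenol red-free RPMI with 5% FBS, 4 h at 37 °C, 5% CO2. Formazan dissolved in DMSO, A570.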

Setaria cervi [11] = test: Induction of apoptosis in Setaria cervi adult form assessed as increase in EGL1 protein levels after 24 hrs by Western blot analysis; type: functional, organism-based
Summary of the method: (§3)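 Adult worms treated 24 h at 10, 50 and 100 μg/mL. Protein measured by Lowry; 100 μg run on 12.5% SDS-PAGE and blotted to PVDF. Blocked in 10% skim milk, anti-EGL-1, CED-3 or CED-9 overnight at 4 °C, then alkaline phosphatase secondary for 6 h. BCIP/NBT detection, GAPDH loading control, band densitometry.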

Setaria cervi [12] = test: Induction of apoptosis in Setaria cervi oocytes at 1 to 5 ug/ml by acridine orange/ethidium bromide staining-based fluorescence microscopic analysis; type: functional, organism-based
Summary of the method: (§4)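 Treated mf or oocytes stained with AO and EtBr mixed 1:1 (from […] stocks in 0.1 M PBS). Viewed under fluorescence microscope on glass slides; orange EtBr signal marks lost membrane integrity.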

Setaria cervi [13] = test: Induction of apoptosis in Setaria cervi adult form assessed as decrease in CED9 protein levels after 24 hrs by Western blot analysis; type: functional, organism-based; summary of the method: as §3
Setaria cervi [14] = test: Induction of reactive oxygen species generation in Setaria cervi microfilariae at 1 to 10 uM by NBT assay; type: functional, organism-based
Summary of the method: (§5)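 Treated mf or adults pelleted at 7500 rpm, washed in PBS (50 mM, pH 7.0), then incubated in 2% NBT for 2 h at 37 °C. Washed in PBS and methanol, formazan dissolved in 2M KOH/DMSO for 10–15 min at room temperature, absorbance read at 620 nm.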

Setaria cervi [15] = test: Induction of apoptosis in Setaria cervi oocytes assessed as necrotic cells at 50 ug/ml after 6 hrs by Annexin V-FITC/propidium iodide staining-based flow cytometric analysis (reference value: 1.14%); type: functional
Setaria cervi [16] = test: Induction of apoptosis in Setaria cervi microfilaria assessed as early apoptotic cells at 50 ug/ml after 6 hrs by Annexin V-FITC/propidium iodide staining-based flow cytometric analysis (reference value: 2.11%); type: functional
Setaria cervi [17] = test: Induction of apoptosis in Setaria cervi oocytes assessed as viable cells at 50 ug/ml after 6 hrs by Annexin V-FITC/propidium iodide staining-based flow cytometric analysis (reference value: 90.03%); type: functional
Setaria cervi [18] = test: Induction of apoptosis in Setaria cervi microfilariae at 1 to 5 ug/ml by acridine orange/ethidium bromide staining-based fluorescence microscopic analysis; type: functional, organism-based; summary of the method: as §4
Setaria cervi [19] = test: Induction of apoptosis in Setaria cervi adult form assessed as increase in CED3 protein levels after 24 hrs by Western blot analysis; type: functional, organism-based; summary of the method: as §3
[20] = Selectivity ratio of IC50 for human WI38 cells to IC50 for Setaria cervi microfilariae; type: toxicity; conditions: read-out: Ratio IC50
Setaria cervi [21] = test: Induction of apoptosis in Setaria cervi microfilaria assessed as viable cells at 50 ug/ml after 6 hrs by Annexin V-FITC/propidium iodide staining-based flow cytometric analysis (reference value: 97.66%); type: functional
Setaria cervi [22] = test: Induction of apoptosis in Setaria cervi oocytes at 1 to 10 ug/ml after 6 hrs by Annexin V-FITC/propidium iodide staining-based fluorescence microscopic analysis; type: functional, organism-based
Summary of the method: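 Oocytes taken from gravid S. cervi females, cultured in RPMI-1640 with FBS and treated at 1 and 10 μg/mL. Washed, suspended in PBS (50 mM, pH 7.2), spun at 7500 rpm for 5 min, stained with Annexin V-FITC/PI. Imaged by inverted fluorescence microscope.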

Setaria cervi [23] = test: Induction of apoptosis in Setaria cervi microfilaria assessed as late apoptotic cells at 50 ug/ml after 6 hrs by Annexin V-FITC/propidium iodide staining-based flow cytometric analysis (reference value: 0.21%); type: functional
Setaria cervi [24] = test: Induction of chromatin condensation in Setaria cervi microfilariae at 5 ug/ml after 3 hrs by Hoechst 33342 staining-based […] microscopic analysis; type: functional, organism-based; summary of the method: as §2
Setaria cervi [25] = test: Induction of reactive oxygen species generation in Setaria cervi adult form at 1 to 10 uM by NBT assay; type: functional, organism-based; summary of the method: as §5
Setaria cervi [26] = test: Induction of apoptosis in Setaria cervi oocytes assessed as late apoptotic cells at 50 ug/ml after 6 hrs by Annexin V-FITC/propidium iodide staining-based flow cytometric analysis (reference value: 0.64%); type: functional
Setaria cervi [27] = test: Induction of apoptosis in Setaria cervi oocytes assessed as early apoptotic cells at 50 ug/ml after 6 hrs by Annexin V-FITC/propidium iodide staining-based flow cytometric analysis (reference value: 8.19%); type: functional

COc1ccc(SSC(=S)N2CCCC2)cc1
IC50 (Setaria cervi [1]): 24.2 µg/mL (≈ 85 µM)
MIC (Setaria cervi [1]): 8.08 µg/mL (≈ 28.3 µM)
LC50 (Setaria cervi [2]): 97 µg/mL (≈ 340 µM)

S=C(SSc1ccccn1)N1CCc2ccccc2C1
IC50 (Setaria cervi [1]): 24.8 µg/mL (≈ 77.8 µM)
MIC (Setaria cervi [1]): 8.26 µg/mL (≈ 25.9 µM)
LC50 (Setaria cervi [2]): 99.2 µg/mL (≈ 311 µM)

S=C(SSc1cccc2ccccc12)N1CCOCC1
IC50 (Setaria cervi [1]): 22.2 µg/mL (≈ 69.1 µM)
MIC (Setaria cervi [1]): 7.41 µg/mL (≈ 23 µM)
LC50 (Setaria cervi [2]): 88.9 µg/mL (≈ 277 µM)

COc1ccc(SSC(=S)N2CCCCC2)cc1
Activity (Setaria cervi [3]): Active
Activity (Setaria cervi [4]): Active
Activity (Setaria cervi [5]): Dose-dependent effect
Activity (Setaria cervi [6]): Active
IC50 (Setaria cervi [7]): 4.61 µg/mL (≈ 15.4 µM)
IC50 (Setaria cervi [1]): 4.61 µg/mL (≈ 15.4 µM)
MIC (Setaria cervi [1]): 2.3 µg/mL (≈ 7.68 µM)
Activity (Setaria cervi [2]): Dose-dependent effect
LC50 (Setaria cervi [2]): 6.94 µg/mL (≈ 23.2 µM)
Activity (Setaria cervi [8]): Dose-dependent effect
Activity (Setaria cervi [9]): Dose-dependent effect

Cc1ccc(SSC(=S)N2CCc3ccccc3C2)cc1
IC50 (Setaria cervi [1]): 32.1 µg/mL (≈ 96.9 µM)
MIC (Setaria cervi [1]): 10.7 µg/mL (≈ 32.3 µM)
LC50 (Setaria cervi [2]): 128 µg/mL (≈ 388 µM)

S=C(SSc1ccccn1)N1CCCCC1
IC50 (Setaria cervi [1]): 24.3 µg/mL (≈ 89.9 µM)
MIC (Setaria cervi [1]): 8.69 µg/mL (≈ 32.1 µM)
LC50 (Setaria cervi [2]): 97.3 µg/mL (≈ 360 µM)

S=C(SSc1ccccn1)N1CCOCC1
IC50 (Setaria cervi [1]): 47.7 µg/mL (≈ 175 µM)
MIC (Setaria cervi [1]): 15.9 µg/mL (≈ 58.3 µM)
LC50 (Setaria cervi [2]): 191 µg/mL (≈ 700 µM)

Cc1ccc(SSC(=S)N2CCOCC2)cc1
IC50 (Setaria cervi [1]): 19.9 µg/mL (≈ 69.7 µM)
MIC (Setaria cervi [1]): 6.63 µg/mL (≈ 23.2 µM)
LC50 (Setaria cervi [2]): 79.6 µg/mL (≈ 279 µM)

COc1ccc(SSC(=S)N2CCOCC2)cc1
IC50 (Setaria cervi [1]): 20.1 µg/mL (≈ 66.6 µM)
MIC (Setaria cervi [1]): 6.69 µg/mL (≈ 22.2 µM)
LC50 (Setaria cervi [2]): 80.3 µg/mL (≈ 266 µM)

S=C(SSc1cccc2ccccc12)N1CCCC1
IC50 (Setaria cervi [1]): 22.6 µg/mL (≈ 73.9 µM)
MIC (Setaria cervi [1]): 7.52 µg/mL (≈ 24.6 µM)
LC50 (Setaria cervi [2]): 90.3 µg/mL (≈ 296 µM)

Cc1ccc(SSC(=S)N2CCCCC2)cc1
Activity (Setaria cervi [10]): 0.01%
IC50 (WI-38): 19.8 µg/mL (≈ 70 µM)
Activity (Setaria cervi [11]): Dose-dependent effect
Activity (Setaria cervi [12]): Dose-dependent effect
Activity (Setaria cervi [3]): Active
Activity (Setaria cervi [13]): Dose-dependent effect
Activity (Setaria cervi [14]): Active
Activity (Setaria cervi [15]): 4.47%
Activity (Setaria cervi [16]): 15.6%
Activity (Setaria cervi [17]): 70.84%
Activity (Setaria cervi [5]): Dose-dependent effect
Activity (Setaria cervi [18]): Dose-dependent effect
Activity (Setaria cervi [19]): Dose-dependent effect
selectivity ratio [20]: 25
Activity (Setaria cervi [21]): 68.55%
Activity (Setaria cervi [22]): Dose-dependent effect
Activity (Setaria cervi [6]): Active
Activity (Setaria cervi [23]): 15.82%
IC50 (Setaria cervi [7]): 0.708 µg/mL (≈ 2.5 µM)
Activity (Setaria cervi [24]): Active
IC50 (Setaria cervi [1]): 0.708 µg/mL (≈ 2.5 µM)
MIC (Setaria cervi [1]): 0.358 µg/mL (≈ 1.26 µM)
Activity (Setaria cervi [2]): Dose-dependent effect
LC50 (Setaria cervi [2]): 3.89 µg/mL (≈ 13.7 µM)
Activity (Setaria cervi [8]): Dose-dependent effect
Activity (Setaria cervi [9]): Dose-dependent effect
Activity (Setaria cervi [25]): Active
Activity (Setaria cervi [26]): 11.3%
Activity (Setaria cervi [27]): 13.3%

S=C(SSc1cccc2ccccc12)N1CCc2ccccc2C1
IC50 (Setaria cervi [1]): 32.7 µg/mL (≈ 89 µM)
MIC (Setaria cervi [1]): 10.9 µg/mL (≈ 29.7 µM)
LC50 (Setaria cervi [2]): 131 µg/mL (≈ 356 µM)
